# VIM-2 inh – blocks Pseudomonas aeruginosa VIM-2 metallo-beta-lactamase | hit rate 0.89% among 290,000 | inhibition, % at 5.6 µM | AID 1527 | purified VIM-2, nitrocefin hydrolysis, epi-absorbance fluorescence;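 active = inhibition above the mean of all tested compounds plus 3 SD, cutoff set per screening run, cut at about 7.5% in these data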;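 also: red hydrolysis product quenches plate fluorescence so inhibitors raise well fluorescence; 0% = enzyme with DMSO and 100% = DMSO without enzyme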
# BCLXL inh – Bcl-xL (human) inhibition; Q07817; GST-Bcl-xL / FITC-Bim BH3 peptide fluorescence polarization; AID 2129; inhibition, % at 10.9 µM; hit rate 0.7% among 320,000;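 active = inhibition above the mean of all tested compounds plus 3 SD, cutoff set per campaign, cut at about 30% in these data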;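 also: 0% = DMSO wells and 100% = unlabeled Bim-BH3 peptide competitor; inhibitors lower millipolarization by displacing the labeled peptide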
# Target sequence (Q07817 whole entry, looked up): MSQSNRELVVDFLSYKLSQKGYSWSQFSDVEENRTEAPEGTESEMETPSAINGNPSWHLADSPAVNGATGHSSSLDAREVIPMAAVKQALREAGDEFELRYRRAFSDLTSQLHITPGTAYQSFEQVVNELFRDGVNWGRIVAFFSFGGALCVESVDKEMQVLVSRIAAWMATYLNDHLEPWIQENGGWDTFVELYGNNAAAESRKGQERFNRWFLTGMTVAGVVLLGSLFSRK
# GLD-1 TGE inh – GLD-1-TGE RNA interaction inhibition (C. elegans). purified GLD-1 + fluorescein TGE RNA, fluorescence polarization. AID 2280. hit rate 0.44% among 320,000. inhibition, % at 5.96 µM;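 active = percent inhibition above a per-plate cutoff, the plate mean of test compounds plus 3 SD, cut at about 30% in these data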;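 also: 0% = DMSO wells with GLD-1 and probe and 100% = wells lacking GLD-1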
# MEX-5 binding – C. elegans MEX-5 TCR-2 RNA binding activity | Q9XUB2 | MEX-5/FITC-TCR2 RNA binding, fluorescence polarization; active compounds read low | activity score (negative = inhibition of binding), % at 10 µM | hit rate 0.38% among 300,000 | AID 1832;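 active = inhibition past about -25% in most replicates, and total fluorescence under double the plate's negative control median, limit read from the data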;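 also: 0% = DMSO and -100% = 5 µM competing unlabeled TCR2 RNA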
# IMP-1 inhibitor – inhibitors of Pseudomonas aeruginosa IMP-1 metallo-beta-lactamase | inhibition, % at 5.6 µM | AID 1556 | hit rate 0.45% among 290,000 | purified IMP-1, nitrocefin hydrolysis, epi-absorbance fluorescence;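 active = inhibition above the mean plus 3 SD of all compounds in the same screening run, cut at about 4.5% in these data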;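 also: 0% = IMP-1 with DMSO and 100% = DMSO wells lacking enzyme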
#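 assay system = purified recombinant IMP-1 metallo-beta-lactamase enzyme | schedule = 15 min preincubation plus 25 min reaction at 25 °C | signal = Epi-absorbance fluorescence, 480 nm excitation, 530 nm emission | read-out basis = percent inhibition from optical density relative to buffer-blank wells | controls = IMP-1 with DMSO as 0%, enzyme-free DMSO as 100%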
# EBV gp42 inh – inhibitors of Epstein-Barr virus glycoprotein 42; Q1HVG2; Fluorescence polarization binding assay, mP read-out; inhibition, % (tested at 21.74 µM); hit rate 0.42% among 220,000; in the data active = inhibition above about 50%
# Target sequence (Q1HVG2 whole entry, looked up): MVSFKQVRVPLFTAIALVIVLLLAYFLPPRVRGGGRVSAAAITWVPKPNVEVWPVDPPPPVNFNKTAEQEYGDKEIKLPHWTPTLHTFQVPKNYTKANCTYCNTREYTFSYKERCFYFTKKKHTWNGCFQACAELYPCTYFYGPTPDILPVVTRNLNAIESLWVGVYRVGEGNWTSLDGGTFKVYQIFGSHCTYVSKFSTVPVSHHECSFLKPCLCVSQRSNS
# GLD-1 TGE cf – confirmation of C. elegans GLD-1 TGE RNA binding inhibitors | shares compounds with GLD-1 TGE inh | AID 2459 | GLD-1/FL-TGE RNA fluorescence polarization, biochemical | hit rate 10% among 550 | inhibition, % at 5.96 µM;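 active = average inhibition across triplicates above the hit cutoff set in the primary screen, cut at about 32% in these data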;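 also: 0% = GLD-1 with RNA probe and DMSO and 100% = wells lacking GLD-1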
# * hit, by the source's call; ? = inconclusive; · = not tested or not shown. Compounds with a hit are over-represented: about 2.2% of the library has one in this group of screens.
SMILES,VIM-2 inh,BCLXL inh,GLD-1 TGE inh,MEX-5 binding,IMP-1 inhibitor,EBV gp42 inh,GLD-1 TGE cf
S=c1nc(-c2ccccc2)[nH]n1-c1ccccc1,-3.1,-1.5,4.8,0.6,-2.3,-8.4,·
COc1ccc(C(CNC(=O)c2cccc(NS(=O)(=O)c3ccc(Br)cc3)c2)N(C)C)cc1 (stereo not drawn),·,1.8,-1.5,-2.2,·,·,·
Cc1ccc(C(=O)NNC(=O)/C=C\C(=O)O)cc1,-3.4,5.1,79.3*,0.6,-4.2,4.8,-3.0
N#CCCn1cc(C=O)c(-c2cccs2)n1,-2.6,-3.0,69.3*,1.0,-3.6,-10.1,3.6
Cc1ccc(S(=O)(=O)Nc2cc3c(C(=O)Nc4ccccc4)c(C)oc3c3ccccc23)cc1,-1.2,21.3,128.2*,-0.3,2.9,45.3,104.9*
Cc1ccc(N(CC(=O)NC(C)C)C(=O)CCC(=O)Nc2nccs2)cc1C,-3.4,6.3,3.1,-0.9,-2.6,·,·
Nc1c(C(=O)OCC(=O)Nc2cccc([N+](=O)[O-])c2)[nH]c(=O)[nH]c1=O,·,·,33.2*,·,·,·,13.9
CCOC(=O)CSc1nc2ccccc2n2cnnc12,0.3,6.3,-54.0,11.6,-3.3,-5.2,·
CSCCC(NC(=O)COc1ccccc1)C(=O)N1CC(C)OC(C)C1 (stereo not drawn),·,-0.1,-2.8,·,·,·,·
COCC(=O)N1CCC(Oc2ccc(C(=O)N3C[C@@H]4CCC[C@H]3C4)cc2)CC1,-2.6,·,·,0.5,-1.7,·,·
O=[N+]([O-])c1nn(-c2ccc3c(c2)OCCO3)n(O)c1=NCc1ccc(F)cc1Cl,-2.3,78.8*,31.6*,-3.4,-0.2,10.5,-2.8
NC(=O)C1CCN(c2nc(-c3ccccc3C(F)(F)F)cs2)CC1,·,·,-2.5,·,·,·,·
Cn1c(=O)cc2c3c(c(N4CCCCC4)ccc31)C(=O)c1ccccc1-2,10.4*,147.4*,81.6*,-39.6*,1.3,74.2*,45.6*
O=C(NN1C(=O)C2C3C=CC(C3)C2C1=O)c1ccccc1 (stereo not drawn),-3.4,-1.7,-2.6,0.3,-3.5,-19.7,·
Cc1c(NC(=O)C(C)OC(=O)c2cc(-c3cccc4ccccc34)nc3ccccc23)c(=O)n(-c2ccccc2)n1C (stereo not drawn),-0.3,75.3*,37.9*,0.4,-1.4,-43.2,3.3
O=[N+]([O-])c1cc([N+](=O)[O-])c(Oc2ccc(Br)cc2Br)cc1NN1CCCCC1,-3.3,-4.1,100.4*,-0.6,-3.5,·,-0.5
Cc1noc(C)c1S(=O)(=O)N(CC(=O)NCCc1ccccc1)c1ccc(C(C)C)cc1,-0.8,4.9,48.0*,-2.2,-1.2,·,0.6
COc1cccc(=O)c2c(C)n(-c3ccc(C(=O)O)cc3)c(C)c12,7.6,67.7*,38.5*,-10.9,-1.6,13.2,14.2
O=C1c2ccccc2C(=O)c2[nH]cnc21,0.6,·,·,?,-2.7,-4.9,·
CCC(C(=O)N1CCC(C(N)=O)CC1)n1nc(C)n2c(cc3occc32)c1=O (stereo not drawn),-2.0,2.5,6.9,0.9,-1.7,·,·
C=CCNC(=O)/C(C#N)=C/c1ccccc1[N+](=O)[O-],-2.2,45.2*,30.8*,-2.4,-1.5,22.4,45.2*
COc1ccc(NC(=O)N(C)C[C@H]2Oc3ccc(NC(=O)C4CC4)cc3CC(=O)N([C@@H](C)CO)C[C@@H]2C)cc1,·,·,3.5,·,·,·,·
COc1cc(/C=N\Nc2cc(=O)n(C)c(=O)n2C)ccc1O,-0.1,5.7,39.2*,0.7,-5.2,12.9,-3.3
c1ccc(Cn2cnc3ccccc32)cc1,-0.2,3.2,2.7,·,-1.2,-19.7,·
CCCSc1nnc(N2C(=O)C(O)=C(C(=O)c3ccco3)C2c2ccccc2F)s1 (stereo not drawn),0.0,22.6,20.2,?,-1.2,·,·
CCOc1ccccc1NC(=O)CN(c1ccc(Cl)cc1)S(C)(=O)=O,0.8,6.9,3.1,-1.3,-1.4,·,·
O=C1C2=C(SCCS2)C(=O)N1CCCO,0.2,86.9*,74.9*,-21.9,-2.0,117.3*,49.0*
CC(NC(=O)CNC(=O)c1cccs1)c1cccc(C(F)(F)F)c1 (stereo not drawn),·,·,9.8,·,·,·,·
Cc1nc2sccn2c(=O)c1S(=O)(=O)N1CCN(c2cccc(Cl)c2)CC1,-2.2,0.8,-3.4,-0.8,-2.1,·,·
